The RNAGym collection of RNA variant scans (doi:10.1126/science.aae0568)
Fewer inactive variants are shown than the library holds.

B1: tRNA (parent)
chain: GUUCCGUUGGCGUAAUGGUAACGCGUCUCCCUCCUAAGGAGAAGACUGCGGGUUCGAGUCCCGUACGGAACG

Variants of: B1
Test: yeast fitness relative to wild type (ratio to wild type); higher = fitter; tRNA-Arg(CCU), competitive growth, 37 C, YPD
In short: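 Variants of the tRNA-Arg(CCU) gene, chemically synthesised with a 3% per-site mutation rate at 69 sites, were placed at the native genomic locus in Saccharomyces cerevisiae. The pooled strains were competed in YPD at 37°C for 24 hours in six parallel replicates. Gene amplicons from the start population and from each end population were read by 100-nucleotide paired-end sequencing. Darwinian fitness relative to wild type came from changes in genotype frequencies; genotypes needed ≥ 100 starting reads, and estimates < 0.5 were set to 0.5.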

Question: For GUUCCGUUGGCGUAAUGGUAACGCGUCUGCCUCCUAAGGAGAAGACUGCGGGUUCGUGUACCGUACGGAACG [C29G A57U C60A], which yeast fitness is on record?
Answer: Its yeast fitness is no more than 0.5.

Question: For GUUCCGUUGGCGUAAUGGUAACGCGUCUGCCUCCUAAGGAGAAGACUGCGGGUUCGAGUCCCGUGAGGAACG [C29G A65G C66A], which yeast fitness is on record?
Answer: Its yeast fitness is no more than 0.5.

Question: With GUUCCGUUGGCGUAAUGGUAACGCGUCUGCCUCCUAAGGAGAAGACUGCGGGUUCGAGUCCCGUUCGGAACG [C29G A65U] as the variant, how does the yeast fitness read?
Answer: Its yeast fitness is 0.579.

Question: With GUUCCGUUGGCGUAAUGGUAACGCGUCUGCCUCCUAAGGAGAAGACUGCGGGUUCGAGUCCCGUACGGCACG [C29G A69C] as the variant, how does the yeast fitness read?
Answer: The yeast fitness was 0.628.

Question: Which yeast fitness does the source give for GUUCCGUUGGCGUAAUGGUAACGCGUCUGCCUCCUAAGGAGAAGACUGCGGGUUCGAGUCCCGUACGGUACG [C29G A69U] here?
Answer: Its yeast fitness is 0.771.

Question: Which yeast fitness does the source give for GUUCCGUUGGCGUAAUGGUAACGCGUCUGCCUCCUAAGGAGAAGACUGCGGGUUCGAGUCCCGUACGGACCG [C29G A70C] here?
Answer: Its yeast fitness is 0.76.

Question: Which yeast fitness does the source give for GUUCCGUUGGCGUAAUGGUAACGCGUCUGCCUCCUAAGGAGAAGACUGCGGGUUCGAGUCCCGUACGGAGCG [C29G A70G] here?
Answer: Its yeast fitness is 0.548.

Question: Which yeast fitness does the source give for GUUCCGUUGGCGUAAUGGUAACGCGUCUGCCUCCUAAGGAGAAGACUGCGGGUUCGAGUCCCGUACGGAUCG [C29G A70U] here?
Answer: Its yeast fitness is 0.682.

Question: Which yeast fitness does the source give for GUUCCGUUGGCGUAAUGGUAACGCGUCUGGCUCCUAAGGAGAAGACUGCGGGUUCGAGUCCCGUACGGAACG [C29G C30G] here?
Answer: The yeast fitness was 0.814.

Question: With GUUCCGUUGGCGUAAUGGUAACGCGUCUGGCUCCUAAGGAGAAGACUGCGGGUUCGUGUCCCGUACGGAGCG [C29G C30G A57U A70G] as the variant, how does the yeast fitness read?
Answer: The yeast fitness was 0.503.

Question: For GUUCCGUUGGCGUAAUGGUAACGCGUCUGGCUCGUAAGGAGAAGACUGCGGGUUCGAGUACCGUACCGAACG [C29G C30G C34G C60A G67C], which yeast fitness is on record?
Answer: The yeast fitness was no more than 0.5.

Question: For GUUCCGUUGGCGUAAUGGUAACGCGUCUGGCUCCUAAGGAGAAGAGUGCGGGUUCGAGUCCCGUACGGAACG [C29G C30G C46G], which yeast fitness is on record?
Answer: The yeast fitness was 0.521.

Question: Which yeast fitness does the source give for GUUCCGUUGGCGUAAUGGUAACGCGUCUGGCUCCUAAGGAGAAGACUGAGGGUUCGAGUCCCGUACGGAACG [C29G C30G C49A] here?
Answer: Its yeast fitness is 0.839.

Question: Which yeast fitness does the source give for GUUCCGUUGGCGUAAUGGUAACGCGUCUGGCUCCUAAGGAGAAGACUGAGGGUUCCAGUCUCGUACGGCACG [C29G C30G C49A G56C C61U A69C] here?
Answer: The yeast fitness was 0.717.

Question: With GUUCCGUUGGCGUAAUGGUAACGCGUCUGGCCCCUUAGGAGAAGACUGCGGGUUCGAGUCCCGUACGGAACG [C29G C30G U32C A36U] as the variant, how does the yeast fitness read?
Answer: The yeast fitness was 0.524.

Question: For GUUCCGUUGGCGUAAUGGUAACGCGUCUGGCCCCUUAGGAGAAGACUGCGGGUUCGAGUUUCGUACGGAACG [C29G C30G U32C A36U C60U C61U], which yeast fitness is on record?
Answer: The yeast fitness was 0.566.

Question: With GUUCCGUUGGCGUAAUGGUAACGCGUCUGUGUCCUAAGGAGAAGACUGUCGGUUCGAGUCCCGUACGGAACG [C29G C30U C31G C49U G50C] as the variant, how does the yeast fitness read?
Answer: The yeast fitness was no more than 0.5.

Question: With GUUCCGUUGGCGUAAUGGUAACGCGUCUGUCUCCUAAGGAGAAGAUUACGGGUUCGAGUCCCGUACGGAACG [C29G C30U C46U G48A] as the variant, how does the yeast fitness read?
Answer: Its yeast fitness is no more than 0.5.

Question: For GUUCCGUUGGCGUAAUGGUAACGCGUCUGCAUCCUAAGGAGAAGACUGCGGGUUCGAGUCCCGUACGGAACG [C29G C31A], which yeast fitness is on record?
Answer: Its yeast fitness is 0.511.

Question: For GUUCCGUUGGCGUAAUGGUAACGCGUCUGCAUCCUAAGGAGCAGACUGCGGGUUCGAGUCCCGUACCGAACG [C29G C31A A42C G67C], which yeast fitness is on record?
Answer: The yeast fitness was 0.606.

Question: With GUUCCGUUGGCGUAAUGGUAACGCGUCUGCAUGCUAAGGAAAGGACUGCGGGUUCGAGUCUCGUACGGAACG [C29G C31A C33G G41A A43G C61U] as the variant, how does the yeast fitness read?
Answer: The yeast fitness was no more than 0.5.

Question: Which yeast fitness does the source give for GUUCCGUUGGCGUAAUGGUAACGCGUCUGCAUCCUAAGGAGAAGACUGCGGGUUCGAGUCCCGUACAGAACG [C29G C31A G67A] here?
Answer: Its yeast fitness is 0.56.

Question: Which yeast fitness does the source give for GUUCCGUUGGCGUAAUGGUAACGCGUCUGCGUCCUAAGGAGAAGACUGCGGGUUCGAGUCCCGUACGGAACG [C29G C31G] here?
Answer: The yeast fitness was 0.695.

Question: For GUUCCGUUGGCGUAAUGGUAACGCGUCUGCGUCCUACGGAGAAGACUGCGGGUUCGAGUCCCGUAAGGAACG [C29G C31G A37C C66A], which yeast fitness is on record?
Answer: Its yeast fitness is 0.575.

Question: Which yeast fitness does the source give for GUUCCGUUGGCGUAAUGGUAACGCGUCUGCGUCCUAAGGAGAAGAGUGCGGGUUUGAGUCCCGUACGGAACG [C29G C31G C46G C55U] here?
Answer: Its yeast fitness is no more than 0.5.

Question: With GUUCCGUUGGCGUAAUGGUAACGCGUCUGCGUCCUAAGGAGAAGACUGCGGGUUCGAGACCCGUACGGGACG [C29G C31G U59A A69G] as the variant, how does the yeast fitness read?
Answer: The yeast fitness was no more than 0.5.

Question: With GUUCCGUUGGCGUAAUGGUAACGCGUCUGCUUCCUAAGGAGAAGACUGCGGGUUCGAGUCCCGUACGGAACG [C29G C31U] as the variant, how does the yeast fitness read?
Answer: Its yeast fitness is 0.68.

Question: For GUUCCGUUGGCGUAAUGGUAACGCGUCUGCUUCCUAUGGAGAAGACUGCGGGUUCGAGUCCCGUACGGAACG [C29G C31U A37U], which yeast fitness is on record?
Answer: The yeast fitness was no more than 0.5.

Question: Which yeast fitness does the source give for GUUCCGUUGGCGUAAUGGUAACGCGUCUGCUUCCUAAGGAGACCACUGCGGGUUCGAGUCCCGUUCGGAACG [C29G C31U A43C G44C A65U] here?
Answer: Its yeast fitness is 0.517.

Question: Which yeast fitness does the source give for GUUCCGUUGGCGUAAUGGUAACGCGUCUGCUUCCUAAGGAGACCACUGCGGGUUCGAGUCCCGUACGCAACG [C29G C31U A43C G44C G68C] here?
Answer: The yeast fitness was no more than 0.5.

Question: Which yeast fitness does the source give for GUUCCGUUGGCGUAAUGGUAACGCGUCUGCCUAAUAAGGAGAAGACUGCGGGUUCGUGUCCCGUACGGAACG [C29G C33A C34A A57U] here?
Answer: Its yeast fitness is 0.54.

Question: With GUUCCGUUGGCGUAAUGGUAACGCGUCUGCCUGCUAAGGAGCAGACUGCGGGUUCGAGUCCCGUACGGAACG [C29G C33G A42C] as the variant, how does the yeast fitness read?
Answer: Its yeast fitness is 0.54.

Question: For GUUCCGUUGGCGUAAUGGUAACGCGUCUGCCUGCUAAGGAGCAGACUACGGGUUCGAGUCCCGUACGGAACG [C29G C33G A42C G48A], which yeast fitness is on record?
Answer: Its yeast fitness is 0.777.

Question: With GUUCCGUUGGCGUAAUGGUAACGCGUCUGCCUGCUAAGGAGAUGACUGCGGGUUCGAGUCCCGUACGGAACG [C29G C33G A43U] as the variant, how does the yeast fitness read?
Answer: The yeast fitness was no more than 0.5.

Question: With GUUCCGUUGGCGUAAUGGUAACGCGUCUGCCUGCUAAGGAGAAGACUGUGGGUUCGAGUCCCGUACGGAACG [C29G C33G C49U] as the variant, how does the yeast fitness read?
Answer: Its yeast fitness is 0.536.

Question: Which yeast fitness does the source give for GUUCCGUUGGCGUAAUGGUAACGCGUCUGCCUGCUAAGGAGAAGACUGCGGCUUCGAGUCCCGUACGGAACG [C29G C33G G52C] here?
Answer: Its yeast fitness is 0.579.

Question: Which yeast fitness does the source give for GUUCCGUUGGCGUAAUGGUAACGCGUCUGCCUGCUAAGGAGAAGACUGCGGGUUCGACUCCGGUACGGAACG [C29G C33G G58C C62G] here?
Answer: The yeast fitness was no more than 0.5.

Question: With GUUCCGUUGGCGUAAUGGUAACGCGUCUGCCUGCGAAGGAGAAAACUGCGGGUUCGAGUCCCGUACGGAACG [C29G C33G U35G G44A] as the variant, how does the yeast fitness read?
Answer: The yeast fitness was 0.628.
